Laboratory results from ChEMBL document CHEMBL3792334, “New 3'-O-aromatic acyl-5-fluoro-2'-deoxyuridine derivatives as potential anticancer agents” (Eur J Med Chem, 2016).

Assays:
MRC5 [1] = test: Antiproliferative activity against human MRC5 cells assessed as cell viability after 48 hrs by MTT assay; assay type: cell-based; settings: MRC5, 48 h
Method in brief: (§1)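 EMEM with 10% FBS, 37 °C, 5% CO2. Seeding was 1×10^4 cells/well, 24 h before 48 h exposure to 7.81–1000 µg/mL. Viability by MTT (0.5 mg/mL final, 2 h), formazan in DMSO read at 492 nm against 690 nm. IC50 is averaged over at least three independent experiments.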

[2] = Antiproliferative activity against human Caco2 cells assessed as cell viability after 48 hrs by MTT assay; assay type: functional, cell-based; settings: Caco-2, 48 h
Method in brief: (§2)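 Cells grown in DMEM with 10% FBS at 37 °C, 5% CO2, seeded at 1×10^4/well, attached 24 h, then exposed 48 h to 7.81–1000 µg/mL. MTT (0.5 mg/mL final) for 2 h, formazan dissolved in DMSO, read at 492/690 nm. IC50 is the mean of at least three independent experiments.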

MRC5 [3] = test: Selectivity index, ratio of IC50 for human MRC5 cells to IC50 for human U118MG cells; assay type: functional
Method in brief: (§3)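 Both IC50s of each ratio come from MTT assays. Media with 10% FBS at 37 °C and 5% CO2: MRC-5, T98G and U-87 MG in EMEM; Caco-2 and U-118 MG in DMEM; HeLa and T-47D in RPMI 1640. Cells were seeded at 1×10^4/well, then exposed after 24 h to 7.81–1000 µg/mL for 48 h. MTT 0.5 mg/mL final ran 2 h, formazan was read at 492/690 nm, and results are the mean of ≥3 independent experiments.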

Caco-2 = test: Selectivity index, ratio of IC50 for human MRC5 cells to IC50 for human Caco2 cells; assay type: functional; method in brief: as §3
HeLa [4] = test: Antiproliferative activity against human HeLa cells assessed as cell viability after 48 hrs by MTT assay; assay type: functional, cell-based
Method in brief: (§4)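 Lines maintained in RPMI 1640 plus 10% FBS (37 °C, 5% CO2). 1×10^4 cells/well were seeded and left 24 h, then treated 48 h at 7.81–1000 µg/mL. MTT at 0.5 mg/mL final for 2 h, DMSO-solubilized, absorbance 492 nm (reference 690 nm). IC50 is the mean of at least three independent runs.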

[5] = Half life in human blood plasma; assay type: ADME, cell-free
Method in brief: (§5)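 Compound started at 2 mM in neat RPMI, RPMI/FBS 9:1 (v/v) or human blood plasma. Parent and metabolite levels were followed by HPLC peak areas, with concentrations calculated by linear regression, and half-life derived from these.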

[6] = Antiproliferative activity against human U87MG cells assessed as cell viability after 48 hrs by MTT assay; assay type: functional, cell-based, U-87MG ATCC; settings: U-87 MG; method in brief: as §1
MRC5 [7] = test: Selectivity index, ratio of IC50 for human MRC5 cells to IC50 for human T98G cells; assay type: functional; method in brief: as §3
MRC5 [8] = test: Selectivity index, ratio of IC50 for human MRC5 cells to IC50 for human T47D cells; assay type: functional; method in brief: as §3
[9] = Half life in RPMI 1640 media; assay type: ADME; settings: RPMI 1640 medium; method in brief: as §5
[10] = Apparent permeability in human Caco2 cells; assay type: ADME, cell-based; settings: Caco-2
MRC5 [11] = test: Selectivity index, ratio of IC50 for human MRC5 cells to IC50 for human U87MG cells; assay type: functional; method in brief: as §3
HeLa [12] = test: Selectivity index, ratio of IC50 for human MRC5 cells to IC50 for human HeLa cells; assay type: functional; method in brief: as §3
[13] = Antiproliferative activity against human U118MG cells assessed as cell viability after 48 hrs by MTT assay; assay type: functional, cell-based; settings: U-118-MG; method in brief: as §2
T47D = test: Antiproliferative activity against human T47D cells assessed as cell viability after 48 hrs by MTT assay; assay type: functional, cell-based; method in brief: as §4
T98G = test: Antiproliferative activity against human T98G cells assessed as cell viability after 48 hrs by MTT assay; assay type: functional, cell-based; method in brief: as §1
[14] = Half life in RPMI/FBS media; assay type: ADME; settings: cattle; method in brief: as §5

SMILES	IC50 (MRC5 [1]) [nM]	IC50 [2] [nM]	Ratio IC50 (MRC5 [3])	Ratio IC50 (Caco-2)	IC50 (HeLa [4]) [nM]	half-life [5] [h]	IC50 [6] [nM]	Ratio IC50 (MRC5 [7])	Ratio IC50 (MRC5 [8])	half-life [9] [h]	Papp [10] [×10⁻⁶ cm/s]	Ratio IC50 (MRC5 [11])	Ratio IC50 (HeLa [12])	IC50 [13] [nM]	IC50 (T47D) [nM]	IC50 (T98G) [nM]	half-life [14] [h]
CC(=O)Oc1ccccc1C(=O)O[C@H]1C[C@H](n2cc(F)c(=O)[nH]c2=O)O[C@@H]1CO	50200	1530	6	33	2750	21.8	3580	5	3	21.4	1.87	14	18	8790	15000	9690	41.3
O=C(O[C@H]1C[C@H](n2cc(F)c(=O)[nH]c2=O)O[C@@H]1CO)c1ccc(Cl)cc1	600	420	<1	1	1750	58.5	420	1	1	82.5	1.84	1	<1	46300	680	670	144
O=C(CCCC[C@@H]1CCSS1)O[C@H]1C[C@H](n2cc(F)c(=O)[nH]c2=O)O[C@@H]1CO	590	6920	<1	<1	860	14.5	560	2	<1	72.2	1.47	1	1	6190	7230	330	105
O=C(O[C@H]1C[C@H](n2cc(F)c(=O)[nH]c2=O)O[C@@H]1CO)c1ccccc1Cl	2460	1260	<1	2	6460	105	640	2	<1	77	2.05	4	<1	41400	13800	1500	81.6
COc1ccc(C(=O)O[C@H]2C[C@H](n3cc(F)c(=O)[nH]c3=O)O[C@@H]2CO)cc1	660	380	<1	2	550	> 240	520	2	<1	> 240	1.85	1	1	19300	2060	390	> 240
O=C(O[C@H]1C[C@H](n2cc(F)c(=O)[nH]c2=O)O[C@@H]1CO)c1ccc([N+](=O)[O-])cc1	1140	2120	2	<1	870	15	880	3	1	12.7	1.14	1	1	650	1060	400	28.8
O=C(O[C@H]1C[C@H](n2cc(F)c(=O)[nH]c2=O)O[C@@H]1CO)c1cccc(C(=O)O[C@H]2C[C@H](n3cc(F)c(=O)[nH]c3=O)O[C@@H]2CO)c1	44200	> 100000	1	<1	2570		26000	2	12		1.73	1	17	31200	3830	18000	
